Activity calls are given as the source filed them. The rule behind the calls is not given here.
Experiments:
Ovis aries [1] = organism: Ovis aries; assay: Inhibition of sheep brain dynamin 1 GTPase activity at 300 uM by malachite green GTPase assay
Dynamin-2 (Homo sapiens) [2] = target: T1, Dynamin-2 (Homo sapiens) (UniProt P50570); assay: Inhibition of dynamin 2-mediated endocytosis internalization of Texas red-transferrin in human U2OS cells at 100 uM pretreated for 30 mins; type: cell-based
T1 sequence (whole entry): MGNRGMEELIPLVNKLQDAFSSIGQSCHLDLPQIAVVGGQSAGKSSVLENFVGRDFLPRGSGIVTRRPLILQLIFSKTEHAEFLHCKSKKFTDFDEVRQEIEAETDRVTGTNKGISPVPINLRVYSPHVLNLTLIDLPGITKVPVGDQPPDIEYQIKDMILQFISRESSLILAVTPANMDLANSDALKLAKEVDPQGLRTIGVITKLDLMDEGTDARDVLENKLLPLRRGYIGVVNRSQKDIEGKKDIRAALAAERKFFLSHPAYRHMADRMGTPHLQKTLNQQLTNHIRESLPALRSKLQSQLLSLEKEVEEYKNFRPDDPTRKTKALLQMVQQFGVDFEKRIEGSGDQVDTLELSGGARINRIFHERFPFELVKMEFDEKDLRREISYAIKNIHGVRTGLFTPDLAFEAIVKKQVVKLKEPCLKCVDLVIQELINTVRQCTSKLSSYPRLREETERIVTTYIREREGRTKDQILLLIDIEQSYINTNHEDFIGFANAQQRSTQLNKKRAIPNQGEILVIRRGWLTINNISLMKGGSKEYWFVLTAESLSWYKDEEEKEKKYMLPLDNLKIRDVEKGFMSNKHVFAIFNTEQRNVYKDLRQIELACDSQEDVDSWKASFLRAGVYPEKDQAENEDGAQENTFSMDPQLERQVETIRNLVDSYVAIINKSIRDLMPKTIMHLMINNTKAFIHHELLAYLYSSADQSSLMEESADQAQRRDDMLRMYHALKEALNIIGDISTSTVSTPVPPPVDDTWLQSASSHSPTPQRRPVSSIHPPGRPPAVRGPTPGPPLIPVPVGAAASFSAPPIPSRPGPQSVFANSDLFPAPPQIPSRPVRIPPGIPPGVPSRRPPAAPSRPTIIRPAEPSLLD
How it was run: (§1)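 U2OS cells in DMEM/10% FCS on fibronectin-coated wells, serum-starved overnight (16 h). Preincubated 30 min with drug or vehicle, then Tf-Texas Red 4 µg/mL for 8 min at 37 °C. Ice-cold acid wash (0.2 M acetic acid/0.5 M NaCl, pH 2.8) strips surface Tf. Cells fixed in 4% PFA and DAPI-stained, and internalized Tf-TxR imaged by fluorescence microscopy. Final DMSO at most 1%.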

[3] = Inhibition of sheep brain dynamin 1 GTPase activity by malachite green GTPase assay; design: species or system Ovis aries
How it was run: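 Buffer: 5 mM Tris pH 7.4, 10 mM NaCl, 2 mM Mg2+, 0.05% Tween 80, leupeptin, PMSF. GTP 0.3 mM, 30 min at 37 °C. Stopped with EDTA, malachite green added, A650 read against a phosphate standard. IC50 is the mean of at least three experiments in duplicate.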

U2OS = assay: Toxicity against human U2OS cells assessed as effect on cell morphology after 30 mins; type: cell-based; conditions: 0.5 h
Ovis aries [4] = organism: Ovis aries; assay: Uncompetitive inhibition of sheep brain dynamin 1 GTPase activity using variable GTP level by kinetic assay; type: tissue-based
How it was run: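 Malachite green Pi release assay with PS-stimulated sheep brain dynamin I (20 nM) at 37 °C for 30 min, with GTP substrate varied in the presence of inhibitor. Vmax and Km were obtained by nonlinear Michaelis–Menten fitting, then the data were replotted as Lineweaver–Burk to assign the inhibition mode.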

Dynamin-2 (Homo sapiens) [5] = target: T1, Dynamin-2 (Homo sapiens); assay: Inhibition of dynamin 2-mediated endocytosis internalization of Texas red-transferrin in human U2OS cells at 30 uM pretreated for 30 mins; type: cell-based; how it was run: as §1
[6] = Toxicity against human fibroblasts assessed as cell viability at 10 uM by trypan blue exclusion method; type: cell-based, Fibroblast; conditions: read-out: Activity
How it was run: (§2)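 Cells seeded at 1 × 10⁵ per 10 cm dish. From 24 h after seeding, exposed continuously for 7 days to drug (10 µM) or 0.5% DMSO vehicle. Floating and adherent cells collected, and viability scored by Trypan Blue exclusion on an automated analyzer. Cell lines: hTert breast stromal fibroblasts, two primary skin fibroblast lines, a primary myoblast line, NIH3T3.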

[7] = Toxicity against mouse NIH/3T3 cells assessed as cell viability at 10 uM by trypan blue exclusion method; type: cell-based, NIH3T3; conditions: read-out: Activity; how it was run: as §2

| SMILES | inhibition (Ovis aries [1]) | IC50 [3] [µM] | also measured |
| --- | --- | --- | --- |
| CCCNC(=O)/C(C#N)=C/c1c(C)n(CCCN(C)C)c2ccccc12 | inactive |  |  |
| CCNC(=O)/C(C#N)=C/c1c(C)[nH]c2ccccc12 | inactive |  |  |
| CCCCCCCCCCNC(=O)/C(C#N)=C/c1c(C)n(CCN(C)C)c2ccccc12 |  | 10.1 | Activity (Dynamin-2 (Homo sapiens) [2]): Active; Activity (U2OS): Non-toxic |
| Cc1c(C=O)c2ccccc2n1CCN(C)C | inactive |  |  |
| CCCCNC(=O)/C(C#N)=C/c1c(C)n(CCN(C)C)c2ccccc12 |  | 300 |  |
| CCCCCCCCNC(=O)/C(C#N)=C/c1c(C)n(CCCN(C)C)c2ccccc12 |  | 3.33 | Activity (Dynamin-2 (Homo sapiens) [2]): Active; Activity (Ovis aries [4]): Active; Activity (Dynamin-2 (Homo sapiens) [5]): Active; Activity (U2OS): Non-toxic |
| CCCCCCCCNC(=O)/C(C#N)=C/c1c(C)n(CCN(C)C)c2ccccc12 |  | 9.05 | Activity (Dynamin-2 (Homo sapiens) [2]): Active; Activity (U2OS): Non-toxic |
| COc1ccc(CNC(=O)/C(C#N)=C/c2c(C)n(CCN(C)C)c3ccccc23)cc1 |  | 254 |  |
| CN(C)CCn1cc(CCC(=O)O)c2ccccc21 |  | 131 |  |
| CCCNC(=O)/C(C#N)=C/c1c(C)[nH]c2ccccc12 | inactive |  |  |
| CCCCNC(=O)/C(C#N)=C/c1c(C)n(CCCN(C)C)c2ccccc12 | inactive |  |  |
| CCCCCCCCNC(=O)/C(C#N)=C/c1c(C)[nH]c2ccccc12 | inactive |  |  |
| COc1ccc(CNC(=O)/C(C#N)=C/c2c(C)n(CCCN(C)C)c3ccccc23)cc1 |  | 222 |  |
| CCCCCCNC(=O)/C(C#N)=C/c1c(C)[nH]c2ccccc12 | inactive |  |  |
| Cc1[nH]c2ccccc2c1/C=C(\C#N)C(=O)NCc1ccccc1 | inactive |  |  |
| CCCCNC(=O)/C(C#N)=C/c1c(C)[nH]c2ccccc12 | inactive |  |  |
| Cc1c(/C=C(\C#N)C(=O)NCc2ccccc2)c2ccccc2n1CCN(C)C |  | 196 |  |
| Cc1[nH]c2ccccc2c1/C=C(\C#N)C(=O)NC1CCCCC1 | inactive |  |  |
| CN1CCCC1CCn1cc(C2=C(c3c[nH]c4ccccc34)C(=O)NC2=O)c2ccccc21 (centres undefined) |  | 100 |  |
| CCCCCCCCNC(=O)/C(C#N)=C/c1cn(CCCN(C)C)c2ccccc12 |  | 1.3 | Activity (Dynamin-2 (Homo sapiens) [2]): Active; viability at 10 µM [6]: > 98%; Activity (Dynamin-2 (Homo sapiens) [5]): Active; Activity (U2OS): Non-toxic; viability at 10 µM [7]: > 98% |
| Cc1c(C=O)c2ccccc2n1CCCN(C)C | inactive |  |  |
| CCCCCCCCCCCCCCNC(=O)/C(C#N)=C/c1c(C)n(CCCN(C)C)c2ccccc12 |  | 52 |  |

| SMILES | inhibition (Ovis aries [1]) | IC50 [3] [µM] | also measured |
| --- | --- | --- | --- |
| CN(C)CCCn1cc(C2=C(c3c[nH]c4ccccc34)C(=O)NC2=O)c2ccccc21 [GF-109203] |  | 100 |  |
| CCCCCCCCCCCCCCNC(=O)/C(C#N)=C/c1c(C)n(CCN(C)C)c2ccccc12 |  | 38 |  |
| CCNC(=O)/C(C#N)=C/c1c(C)n(CCCN(C)C)c2ccccc12 | inactive |  |  |
| CN(C)CCn1cc(CC(=O)O)c2ccccc21 | inactive |  |  |
| CCCCCCNC(=O)/C(C#N)=C/c1c(C)n(CCN(C)C)c2ccccc12 |  | 7.69 |  |
| Cc1c(/C=C(\C#N)C(=O)NCc2ccccc2)c2ccccc2n1CCCN(C)C |  | 201 |  |
| CCNC(=O)/C(C#N)=C/c1c(C)n(CCN(C)C)c2ccccc12 | inactive |  |  |
| Cc1c(/C=C(\C#N)C(=O)NC2CCCCC2)c2ccccc2n1CCCN(C)C |  | 300 |  |
| Cc1cc2ccccc2n1CCCN(C)C |  | 300 |  |
| COc1ccc(CNC(=O)/C(C#N)=C/c2c(C)[nH]c3ccccc23)cc1 | inactive |  |  |
| CCCCCCCCCCCCNC(=O)/C(C#N)=C/c1c(C)n(CCN(C)C)c2ccccc12 |  | 32 |  |
| CCCCCCCCCCNC(=O)/C(C#N)=C/c1c(C)[nH]c2ccccc12 | inactive |  |  |
| CN(C)CCCn1cc(CCC(=O)O)c2ccccc21 |  | 143 |  |
| Cc1c(/C=C(\C#N)C(=O)NC2CCCCC2)c2ccccc2n1CCN(C)C |  | 300 |  |
| CCCCCCCCCCCCNC(=O)/C(C#N)=C/c1c(C)[nH]c2ccccc12 | inactive |  |  |
| CN(C)CCn1ccc2ccccc21 |  | 300 |  |
| CN(C)CCCn1cc(CC(=O)O)c2ccccc21 | inactive |  |  |
| CCCCCCNC(=O)/C(C#N)=C/c1c(C)n(CCCN(C)C)c2ccccc12 |  | 6.62 | Activity (Dynamin-2 (Homo sapiens) [2]): Active; Activity (U2OS): Non-toxic |
| CCCCCCCCCCCCCCNC(=O)/C(C#N)=C/c1c(C)[nH]c2ccccc12 | inactive |  |  |
| CCCNC(=O)/C(C#N)=C/c1c(C)n(CCN(C)C)c2ccccc12 | inactive |  |  |
| CN(C)CCCn1ccc2ccccc21 |  | 300 |  |
| Cc1cc2ccccc2n1CCN(C)C |  | 300 |  |

Source: ChEMBL document CHEMBL1136965, “Inhibition of dynamin mediated endocytosis by the dynoles--synthesis and functional activity of a family of indoles” (J Med Chem, 2009)
